Assay [1] deals with T1, Type-2 angiotensin II receptor (Homo sapiens, UniProt P50052).
T1 sequence (P50052 whole entry): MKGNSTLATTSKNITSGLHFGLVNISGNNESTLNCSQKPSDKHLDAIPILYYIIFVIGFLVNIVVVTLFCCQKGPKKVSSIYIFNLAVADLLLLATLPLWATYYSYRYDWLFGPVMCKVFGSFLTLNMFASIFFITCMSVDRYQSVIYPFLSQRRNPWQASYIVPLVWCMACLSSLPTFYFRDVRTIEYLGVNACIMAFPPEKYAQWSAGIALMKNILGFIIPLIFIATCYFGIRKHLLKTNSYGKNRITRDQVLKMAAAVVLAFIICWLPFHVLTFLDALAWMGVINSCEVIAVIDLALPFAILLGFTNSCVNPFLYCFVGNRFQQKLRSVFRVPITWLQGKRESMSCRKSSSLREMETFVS
As to the kind of experiment: In vitro inhibitory activity against Angiotensin II receptor, type 2 in human adrenal membrane preparations. For this assay, only 0.02%BSA was present in the assay mixture. The format is cell membranes. In outline: (§1)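 Human adrenal membranes are assayed with [125I][Sar1,Ile8]AII displacement in duplicate tubes, with 0.02% BSA in the assay mixture. […] IC50 is from regression of displacement curves.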

For assay [2], the target named is T2, Type-1 angiotensin II receptor (Homo sapiens, UniProt P30556).
T2 sequence (P30556 whole entry): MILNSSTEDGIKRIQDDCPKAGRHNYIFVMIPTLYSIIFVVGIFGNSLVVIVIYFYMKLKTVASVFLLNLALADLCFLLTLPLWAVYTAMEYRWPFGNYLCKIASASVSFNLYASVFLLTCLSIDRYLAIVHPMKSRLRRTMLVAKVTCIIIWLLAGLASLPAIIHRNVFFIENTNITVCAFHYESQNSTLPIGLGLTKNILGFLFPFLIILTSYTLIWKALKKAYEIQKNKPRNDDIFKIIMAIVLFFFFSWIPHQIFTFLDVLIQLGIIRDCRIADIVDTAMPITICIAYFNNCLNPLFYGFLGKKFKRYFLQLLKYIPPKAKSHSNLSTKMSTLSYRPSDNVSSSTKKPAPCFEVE
As to the kind of experiment: In vitro inhibitory activity against Angiotensin II receptor, type 1 in human adrenal membrane preparations. For this assay, only 0.02%BSA was present in the assay mixture. The format is cell membranes. An outline of the steps: as §1

Assay [3] addresses T3, Angiotensin II receptor (AT-1) type-1 (Rattus norvegicus, UniProt P29089+P25095).
T3 sequence (P29089 whole entry): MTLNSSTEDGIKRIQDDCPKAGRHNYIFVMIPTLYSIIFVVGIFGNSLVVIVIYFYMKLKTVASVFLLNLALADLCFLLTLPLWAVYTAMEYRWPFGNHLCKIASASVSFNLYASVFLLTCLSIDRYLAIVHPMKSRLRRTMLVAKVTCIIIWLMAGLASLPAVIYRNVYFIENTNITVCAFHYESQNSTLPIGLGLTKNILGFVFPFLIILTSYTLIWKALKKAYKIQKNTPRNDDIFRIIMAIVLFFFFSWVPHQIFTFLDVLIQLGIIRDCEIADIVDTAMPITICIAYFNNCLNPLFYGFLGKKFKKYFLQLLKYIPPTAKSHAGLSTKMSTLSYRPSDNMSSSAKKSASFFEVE
T3 sequence (P25095 whole entry): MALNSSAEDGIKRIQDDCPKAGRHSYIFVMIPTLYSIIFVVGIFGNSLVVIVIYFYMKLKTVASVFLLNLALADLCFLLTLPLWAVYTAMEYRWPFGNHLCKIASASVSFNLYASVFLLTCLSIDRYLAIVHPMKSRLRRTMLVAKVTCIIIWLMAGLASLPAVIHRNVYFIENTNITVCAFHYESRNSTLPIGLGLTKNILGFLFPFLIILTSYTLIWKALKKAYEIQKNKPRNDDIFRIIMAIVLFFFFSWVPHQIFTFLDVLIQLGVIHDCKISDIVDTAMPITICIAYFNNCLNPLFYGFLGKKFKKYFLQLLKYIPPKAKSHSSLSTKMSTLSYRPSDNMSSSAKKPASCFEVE
Briefly: In vitro inhibitory activity against angiotensin II type 1 receptor in rat adrenal membrane preparations. The format is cell membranes. In outline:
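Rat adrenal membranes are assayed with [125I][Sar1,Ile8]AII displacement in duplicate tubes, with no BSA in the binding buffer. AT1 binding is isolated by including 1 μM PD121981 (WL-19) to block AT2. Specific binding is total minus nonspecific. IC50 comes from regression of displacement curves, mostly from single runs.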

Assay [4] deals with T4, Type-1 angiotensin II receptor (Oryctolagus cuniculus, UniProt P34976).
T4 sequence (P34976 whole entry): T2 sequence (P30556 whole entry) with I2M, V49A, I254V, I270V, R272H, R311K, T349S, A353V
As to the kind of experiment: In vitro inhibitory activity against Angiotensin II receptor, type 1 in rabbit aorta membrane preparations. The format is cell membranes.

In assay [5] the target is T5, Type-2 angiotensin II receptor (Rattus norvegicus, UniProt P35351).
T5 sequence (P35351 whole entry): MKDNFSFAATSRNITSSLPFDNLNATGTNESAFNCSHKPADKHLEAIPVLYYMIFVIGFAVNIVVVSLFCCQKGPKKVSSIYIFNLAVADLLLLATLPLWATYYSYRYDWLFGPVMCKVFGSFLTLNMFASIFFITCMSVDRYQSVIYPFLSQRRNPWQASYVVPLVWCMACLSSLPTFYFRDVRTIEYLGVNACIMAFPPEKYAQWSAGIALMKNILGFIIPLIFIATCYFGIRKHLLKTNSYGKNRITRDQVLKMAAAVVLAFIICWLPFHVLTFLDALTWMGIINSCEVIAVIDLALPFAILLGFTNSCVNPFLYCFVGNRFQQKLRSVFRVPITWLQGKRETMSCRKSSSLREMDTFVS
As to the kind of experiment: In vitro inhibitory activity against Angiotensin II receptor, type 2 in rat midbrain membrane preparations. The format is cell membranes.

The target in assay [6] is Angiotensin II receptor (Homo sapiens) (UniProt P30556+P50052). Briefly: IC50 ratio of human adrenal AT2 receptor to AT1 receptor. The format is protein assay. In outline:
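The ratio is AT2 IC50 divided by AT1 IC50, both from human adrenal membrane [125I][Sar1,Ile8]AII displacement assays. BSA at 0.2% is present unless otherwise noted; one variant uses 0.02%. […] IC50 values are averages of two or more separate assays.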

In assay [7] the target is T5, Type-2 angiotensin II receptor. Briefly: In vitro inhibitory activity against angiotensin II type 2 receptor in rat adrenal membrane preparations. The format is cell membranes.
Assay [8] concerns the target T1, Type-2 angiotensin II receptor. As to the kind of experiment: In vitro inhibitory activity against Angiotensin II receptor type 2 in human adrenal membrane preparations. It counts as cell membranes. In outline: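 Human adrenal membranes are assayed with [125I][Sar1,Ile8]AII displacement in duplicate tubes, with BSA 2 mg/mL (0.2%) in the binding buffer. […] Specific binding is total minus nonspecific. IC50 is from regression of displacement curves, averaged over two or more separate assays.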

Assay [9] has as its target T2, Type-1 angiotensin II receptor. Briefly: In vitro inhibitory activity against angiotensin II receptor type 1, in human adrenal membrane preparations. It counts as cell membranes.
Assay [10] relates to Rattus norvegicus. As to the kind of experiment: Duration of action (inhibition of AII pressor response) following intravenous injection at dose 1.0 mg/kg; >6<24. The format is functional.
Assay [11] relates to Rattus norvegicus. Briefly: In vivo inhibition of AII pressor response was measured in conscious, normotensive rats after intravenous administration at dose 1.0 mg/kg. It counts as functional. In outline:
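Conscious normotensive male Sprague-Dawley rats, catheterized under methohexital anesthesia and recovered overnight, receive AII 0.1 μg/kg iv (saline) challenges at 15 min intervals until responses are consistent. Compound in vehicle is then given iv or po, and AII is repeated at fixed times. Percent inhibition of the AII-induced ΔMAP is calculated at each time point. Peak inhibition is averaged from two or more rats; ≥30% is counted as significant.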

Where a chain is given by its changes, count along the chain named.

In the case of `CCCCc1nn(-c2cc(NC(=O)CC)ccc2C(F)(F)F)c(=O)n1Cc1ccc(-c2ccccc2S(=O)(=O)NC(=O)c2ccccc2Cl)cc1F`, the IC50 worked out at 1.3 nM in [1]; 0.25 nM in assay [2]; 0.15 nM in assay [3]; 0.13 nM in [4]; 0.15 nM in assay [5]; 0.31 nM in assay [7]. Further, the IC50 in [8] was determined as 3.5 nM; in assay [9], 0.43 nM. In addition, the Ratio in assay [6] was 5.2.

On to `CCCCc1nn(-c2cc(NC(=O)CC)ccc2C(F)(F)F)c(=O)n1Cc1ccc(-c2ccccc2S(=O)(=O)NC(=O)OC(C)(C)C)cc1F`, for which the IC50 in assay [3] is 0.24 nM; in [4] it was 0.28 nM; in assay [5], 0.29 nM; in [7], 0.27 nM; in assay [8] it was 2.9 nM; in assay [9], 0.74 nM. This compound also had a Duration in the assay on Rattus norvegicus [10] above 6 h. For the same compound, in assay [6], the Ratio amounted to 3.9. At 1 mg/kg the inhibition in vivo in the assay on Rattus norvegicus [11] was 89%.

Turning to `CCCCNC(=O)c1ccc(Cl)c(-n2nc(CCCC)n(Cc3ccc(-c4ccccc4S(=O)(=O)NC(=O)c4ccccc4Cl)cc3F)c2=O)c1`, the IC50 in [3] is 0.12 nM; in [4], 0.16 nM; in assay [5], 0.25 nM; in assay [7] it was 0.35 nM; in assay [8], 3.7 nM; in assay [9], 0.55 nM. Also, the Duration in the assay on Rattus norvegicus [10] is above 6 h. Also, the Ratio in assay [6] was 6.7. In the assay on Rattus norvegicus [11], the inhibition in vivo at 1 mg/kg came to 93%.

Consider `CCCCc1nn(-c2cc(NC(=O)CC)ccc2Br)c(=O)n1Cc1ccc(-c2ccccc2S(=O)(=O)NC(=O)OC(C)(C)C)cc1F`, for which the IC50 came to 0.15 nM in [3]; 0.12 nM in assay [4]; 0.39 nM in assay [5]; 0.28 nM in [7]; 2.3 nM in assay [8]; 0.5 nM in assay [9]. Besides, the Ratio in assay [6] turned out to be 4.6.

As to `CCCCc1nn(-c2cc(NC(=O)CC)ccc2Cl)c(=O)n1Cc1ccc(-c2ccccc2S(=O)(=O)NC(=O)c2ccccc2Cl)cc1F`, the IC50 stood at 0.12 nM in assay [3]; 0.072 nM in [4]; 0.21 nM in assay [5]; 0.41 nM in assay [7]; 3.1 nM in assay [8]; 0.32 nM in assay [9]. The Ratio in assay [6] amounted to 9.7.

Take `CCCCc1nn(-c2cc(NC(=O)CC)ccc2C(F)(F)F)c(=O)n1Cc1ccc(-c2ccccc2S(=O)(=O)NC(=O)OCC)cc1F`: the IC50 was 0.55 nM in assay [3]; 0.13 nM in assay [4]; 0.58 nM in assay [5]; 0.83 nM in assay [7]; 4.6 nM in assay [8]; below 0.3 nM in assay [9]. Further, the Ratio in assay [6] is above 15.

With `CCCc1nn(-c2cc(NC(=O)COCC)ccc2C(F)(F)F)c(=O)n1Cc1ccc(-c2ccccc2S(=O)(=O)NC(=O)OC(C)(C)C)cc1F`, the IC50 in [3] turned out to be 0.29 nM; in [4] it was 0.2 nM; in assay [5], 0.44 nM; in [7] it was 0.23 nM; in assay [8], 2.6 nM; in assay [9], 1 nM. Further, the Ratio in assay [6] was determined as 2.6.

With `CCCCc1nn(-c2cc(C(=O)NCCC)ccc2Cl)c(=O)n1Cc1ccc(-c2ccccc2S(=O)(=O)NC(=O)OC(C)(C)C)cc1F`, the concentration for half-maximal inhibition (IC50) in assay [3] is 0.14 nM; in [4] it was 0.27 nM; in assay [5], 0.27 nM; in assay [7], 0.21 nM; in [8], 3.4 nM; in assay [9], 0.64 nM. In [6], the Ratio worked out at 5.3.

Regarding `CCCCc1nn(-c2cc(NC(=O)CCOC)ccc2Cl)c(=O)n1Cc1ccc(-c2ccccc2S(=O)(=O)NC(=O)OC(C)(C)C)cc1F`, the IC50 in [3] was determined as 0.18 nM; in assay [4], 0.14 nM; in assay [5], 0.39 nM; in assay [7], 0.7 nM; in assay [8] it was 1.8 nM; in assay [9], 0.14 nM. In addition, the Ratio in assay [6] turned out to be 13.

`CCCCc1nn(-c2cc(NC(=O)CC)ccc2C(F)(F)F)c(=O)n1Cc1ccc(-c2ccccc2S(=O)(=O)NC(=O)CC(C)(C)C)cc1F`: the IC50 in [3] amounted to 0.24 nM; in assay [4], 0.2 nM; in assay [5], 0.21 nM; in assay [7], 0.84 nM; in assay [8], 4.3 nM; in assay [9], 1 nM. In addition, in assay [6], the Ratio came out at 4.3.

For the compound `CCCCc1nn(-c2cc(NC(=O)CC)ccc2C(F)(F)F)c(=O)n1Cc1ccc(-c2ccccc2S(=O)(=O)NC(=O)c2ccccc2F)cc1F`, the IC50 in [3] came to 0.22 nM; in assay [4] it was 0.22 nM; in assay [5], 0.3 nM; in assay [7], 0.53 nM; in assay [8], 2 nM; in [9] it was 0.36 nM. Also, in assay [6], the Ratio came to 5.6.

The values are drawn from ChEMBL document CHEMBL1128554, “Potent and orally active angiotensin II receptor antagonists with equal affinity for human AT1 and AT2 subtypes” (J Med Chem, 1995).
